Test results from ChEMBL document CHEMBL1938394, “Time-dependent slowly-reversible inhibition of monoamine oxidase A by N-substituted 1,2,3,6-tetrahydropyridines” (Bioorg Med Chem, 2011).

Tests used:
[1] = target: T1, Amine oxidase [flavin-containing] A (Homo sapiens, UniProt P21397); assay: Inhibition of human recombinant MAOA expressed in insect cells assessed as oxidation of kynuramine substrate at 50 uM measured after additional substrate added after 90 mins incubation; conditions: 1.5 h
T1 sequence (P21397 whole entry): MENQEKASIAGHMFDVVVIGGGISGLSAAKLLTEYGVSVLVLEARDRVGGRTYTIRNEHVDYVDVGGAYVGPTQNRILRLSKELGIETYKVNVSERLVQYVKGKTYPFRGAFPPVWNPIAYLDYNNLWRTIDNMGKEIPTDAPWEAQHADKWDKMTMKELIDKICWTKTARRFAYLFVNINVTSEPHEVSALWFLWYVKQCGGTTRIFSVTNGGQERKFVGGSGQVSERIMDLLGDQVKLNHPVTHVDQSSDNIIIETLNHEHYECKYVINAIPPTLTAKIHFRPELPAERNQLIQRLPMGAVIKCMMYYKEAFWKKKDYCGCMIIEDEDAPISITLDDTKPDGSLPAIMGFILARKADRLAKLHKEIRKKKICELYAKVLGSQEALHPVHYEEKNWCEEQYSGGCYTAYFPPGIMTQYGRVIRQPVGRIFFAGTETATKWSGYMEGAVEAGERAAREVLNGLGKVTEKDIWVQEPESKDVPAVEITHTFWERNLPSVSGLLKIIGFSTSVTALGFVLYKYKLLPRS
Outline: (§1)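 Recombinant human MAO-A incubated with kynuramine, with or without inhibitor. Product formation followed over time. A second equivalent of substrate (150 µM kynuramine) added at 90 min and fresh enzyme added at 120 min.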

Mus musculus [2] = assay: Neurotoxicity in C57BL/6J mouse assessed as reduction of striatal tyrosine hydroxylase level at 12.5 mg/kg, sc after 72 hrs by ELISA; format: toxicity, organism-based; set-up: dose 12.5 mg/kg, route subcutaneous; conditions: in vivo
Outline: (§2)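 Female C57BL/6J mice aged 3–4 months, single sc dose, 0.9% saline vehicle, killed 72 h post-dose. Striatum homogenised in hot 1% SDS. GFAP or TH measured by detergent-based sandwich ELISA.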

Mus musculus [3] = assay: Neurotoxicity in C57BL/6J mouse assessed as increase of striatal GFAP level at 12.5 mg/kg, sc after 72 hrs by ELISA; format: toxicity, organism-based; set-up: dose 12.5 mg/kg, route subcutaneous; conditions: in vivo; outline: as §2
[4] = target: T1, Amine oxidase [flavin-containing] A; assay: Inhibition of human recombinant MAOA expressed in insect cells assessed as oxidation of kynuramine substrate at 50 uM measured after additional enzyme added after 120 mins incubation; conditions: 2 h; outline: as §1

With `CN1CC=C(c2ccccc2)CC1` the “inhibition (INH)” value [1] was “Active”, the Activity (Mus musculus [2]) was “Toxic” and the Activity (Mus musculus [3]) was “Toxic”. For the same molecule, the “inhibition (INH)” value [4] was “Active”.
